Inconclusive results are not listed.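 Rule for the calls, unless noted: active = cell viability at or below a set limit in both duplicate runs, the limit being the all-compound median minus 4 SD (cut at about 23% in these data, passing the limit was not always enough); inconclusive = no clear call, values can overlap the other calls; inactive = the rest.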
Key:
[1] = S. cerevisiae growth inhibition in permissive medium (OD615), pilot counter-assay for S. cerevisiae lifespan shortening project, permissive growth control (AID 705;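 active = growth inhibition above 25% in both replicates, a cutoff set 3 SD above the mean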); conditions: OD615, 24 h, at 10 µM, stronger effect = higher value
In short: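 System: S. cerevisiae with engineered DeaD lifespan system / Measured by: absorbance (optical density) at 615 nm / Read-out: reduction in yeast growth (OD615) / Times: 4 h cell pre-growth, 24 h exposure at 30 °C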

[2] = S. cerevisiae growth inhibition in restrictive medium, OD615, pilot screen, restrictive growth control, yeast lifespan reduction project (AID 706;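 active = growth inhibition above a set limit, 3 SD over mean compound inhibition, in both replicates, cut at about 43% in these data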;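 note: modified DeaD lifespan yeast strain shifted to restrictive glucose medium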); conditions: OD615, 48 h, at 10 µM, stronger effect = higher value
In short: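 System: Engineered S. cerevisiae DeaD strain | Buffer or medium: Glucose-based CSMM-D restrictive medium | Schedule: 4 h pre-incubation, 48 h exposure at 30 °C | Technique: Optical density at 615 nm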

[3] = doxorubicin toxicity protection in MRP-1 cells – H69AR cells, CellTiter-Glo, duplicate, MRP-1 activator project, pilot screen (AID 807;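 active = viability increase at or above a cutoff of the median across tested compounds plus 3 SD, cut at about 8.5% in these data, passing the limit was not always enough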;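 note: compound pretreatment 18-22 h then 72 h combined with doxorubicin; 0% = doxorubicin alone and 100% = vehicle without doxorubicin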); conditions: H69AR viability with doxorubicin, CellTiter-Glo luminescence; at 10 µM; stronger effect = higher value
[4] = viability of HCT116 without oncogenic beta-catenin – human colon tumor cells, pilot screen (AID 823); conditions: HCT116 beta-catenin knockout viability, CellTiter-Glo, 60 h; at 10 µM; stronger effect = lower value;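 note: 0% = wells killed by 20 µM Hyamine and 100% = untreated DMSO cell wells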
[5] = viability of PTEN-null HCT116 cells – cell-based, HCT116 clonal line, CellTiter-Glo, pilot screen (AID 824;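 active = viability at or below 27.92% in each of two runs, the all-compound median minus 4 SD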;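 note: 0% = 20 µM Hyamine control and 100% = vehicle cell control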); conditions: HCT116 PTEN-deleted viability, 60 h, at 10 µM, stronger effect = lower value
[6] = RAM pathway blockade in budding yeast – dse1pr::URA3 reporter, 5-FOA selection, pilot screen (AID 869;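 active = inhibition over a set limit, the all-compound mean plus 3 SD, in both replicate runs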;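 note: 0% = DMSO wells with no growth and 100% = 10 µM 1-NA-PP1 with full growth; RAM network block rescues cells from 5-FOA so hits raise OD615 growth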); conditions: S. cerevisiae dse1pr::URA3 5-FOA growth, OD615, 2 d; at 10 µM; stronger effect = higher value; strain carries analog-sensitive mutant Cbk1 kinase
[7] = RAM signaling pathway blockade in yeast – S. cerevisiae, Pdr1DBD-CYC8 efflux-inhibited sensitized strain, primary screen (AID 1298;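 active = RAM network inhibition above 8.4% in each of two replicates, 3 SD over the compound average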;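 note: 0% = DMSO untreated cells without growth and 100% = 10 µM 1-NA-PP1 full growth; higher means more yeast growth rescued from 5-FOA killing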); conditions: S. cerevisiae cbk1-as DSE1-URA3 strain, 5-FOA growth OD615, 2 d; at 50 µM; stronger effect = higher value

O=C(Cn1c(=O)oc2cc(S(=O)(=O)N3CCCCCC3)ccc21)NC1CCCCCCC1
inactive: growth inhibition [1] -9.87% | growth inhibition [2] -14.8% | viability increase [3] -7.86% | viability [4] 95.2% | viability [5] 88.5% | inhibition [6] 4.98% | RAM network inhibition [7] 10.5%

Cc1ccc(F)c(NC=C2C(=O)OC(C)(C)OC2=O)c1
inactive: growth inhibition [1] -10.2% | growth inhibition [2] -7.67% | viability increase [3] 0.97% | viability [4] 87.9% | viability [5] 92.8% | inhibition [6] 2.53% | RAM network inhibition [7] 2.44%

COC(=O)c1ccc(-c2nc(-c3ccc(Br)o3)no2)cc1
inactive: growth inhibition [1] -14% | growth inhibition [2] -20.4% | viability increase [3] 3.93% | viability [4] 103% | viability [5] 87.4% | inhibition [6] 2.63% | RAM network inhibition [7] 1.84%

COc1cc(C2C(C(=O)c3ccco3)=C(O)C(=O)N2Cc2cccnc2)cc(OC)c1OC (configuration not stated)
inactive: growth inhibition [1] 2.67% | growth inhibition [2] -4.03% | viability increase [3] -3.86% | viability [4] 102% | viability [5] 96.8% | inhibition [6] 1.64% | RAM network inhibition [7] 4.97%

CCCSc1nc2c(cnn2-c2ccc(C)c(C)c2)c(=O)[nH]1
inactive: growth inhibition [1] -8.57% | growth inhibition [2] -3.42% | viability increase [3] -1.72% | viability [4] 93.2% | viability [5] 69.9% | inhibition [6] 2.58% | RAM network inhibition [7] 4.37%

Cc1ccc(-n2nnc3c(=O)n(CC(=O)OCc4ccccc4)cnc32)cc1
inactive: growth inhibition [1] -3.74% | growth inhibition [2] -5.4% | viability increase [3] -2.06% | viability [4] 92.6% | viability [5] 91.1% | inhibition [6] 2.02% | RAM network inhibition [7] 6.18%

Cc1cc(C(=O)NCc2cccs2)n(-c2ccccc2)n1
inactive: growth inhibition [1] -10.7% | growth inhibition [2] -6.11% | viability increase [3] 0.91% | viability [4] 102% | viability [5] 90.6% | inhibition [6] 1.03% | RAM network inhibition [7] 5.86%

CC12CCC(C(=O)Nc3ccc4c(c3)OCCO4)(OC1=O)C2(C)C (configuration not stated)
inactive: growth inhibition [1] -20.5% | growth inhibition [2] -5.64% | viability increase [3] -0.01% | viability [4] 93.7% | viability [5] 97.8% | inhibition [6] 1.28% | RAM network inhibition [7] -0.36%

COc1ccc(-c2nc(C(N)=O)c3[nH]c(=O)n(-c4ccccc4OC)c3n2)c(OC)c1
inactive: growth inhibition [1] -0.775% | growth inhibition [2] 4.02% | viability increase [3] -4.59% | viability [4] 74.1% | viability [5] 63.2% | inhibition [6] 0.63% | RAM network inhibition [7] 0.1%

CCOc1ccc(C2CC(c3ccc(CC)cc3)n3nc(N)nc3N2)cc1 (configuration not stated)
inactive: growth inhibition [1] 1.88% | growth inhibition [2] 21% | viability increase [3] 2.68% | viability [4] 91.5% | viability [5] 83.5% | inhibition [6] 1.54% | RAM network inhibition [7] 3.52%

COc1cccc2cc(C(=O)N3CCC(C)CC3)c(=O)oc12
inactive: growth inhibition [1] -2.37% | growth inhibition [2] -3.85% | viability increase [3] -0.12% | viability [4] 96.8% | viability [5] 90.5% | inhibition [6] 1.17% | RAM network inhibition [7] 4.51%

Cc1c(NC(=O)c2ccc3c(c2)OCO3)cccc1-c1nc2ncccc2o1
inactive: growth inhibition [1] -9.32% | growth inhibition [2] -13.2% | viability increase [3] -1.14% | viability [4] 102% | viability [5] 95.3% | inhibition [6] 2.48% | RAM network inhibition [7] 3.92%

COc1ccccc1C(=O)NC(CCSC)C(=O)NCC(c1ccco1)N(C)C (configuration not stated)
inactive: growth inhibition [1] -10.1% | growth inhibition [2] -0.55% | viability increase [3] -2.48% | viability [4] 87.2% | viability [5] 89.5% | inhibition [6] 1.89% | RAM network inhibition [7] 1.92%

CCOC(=O)N1CCN(C(=O)C2CCN(C(=O)c3cc4sccc4n3CC)CC2)CC1
inactive: growth inhibition [1] -16.3% | growth inhibition [2] -18.7% | viability increase [3] -3.05% | viability [4] 91.7% | viability [5] 98.9% | inhibition [6] 0.825% | RAM network inhibition [7] 3.06%

CCCCNC(=O)CCCn1c(=O)[nH]c2ccc(Br)cc2c1=O
inactive: growth inhibition [1] -13% | growth inhibition [2] -18% | viability increase [3] -0.78% | viability [4] 97.9% | viability [5] 92.7% | inhibition [6] 0.635% | RAM network inhibition [7] 1.08%

CCN(Cc1ccccc1)C(=O)CSc1nc(C)cc(C)c1C#N
inactive: growth inhibition [1] -12.8% | growth inhibition [2] -2.79% | viability increase [3] 4.58% | viability [4] 104% | viability [5] 87.3% | inhibition [6] 2.48% | RAM network inhibition [7] 0.99%

From PubChem BioAssay
